# Compounds with a hit are over-represented: about 5.5% of the library has one in this group of screens.
# Cl transport mod: KCC2 (human) Cl- transport modulation; Q9H2X9; KCC2 cells, thallium flux FluoZin-2 fluorescence; B-score of Tl+ flux slope (higher = more flux/activation; lower = inhibition) at 10 µM; actives 2.2% (n = 190,000); AID 1456;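 active = thallium flux slope and its plate-corrected score both differing from the plate sample mean at a set confidence after two filtering rounds, in either direction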;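 also: slope of fluorescence scaled to starting intensity during 10 to 20 s after thallium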
# Yeast lifespan up: extends the lifespan of yeast; inhibition of the nicotinamide effect, % at 10 µM; actives 0.68% (n = 130,000); S. cerevisiae growth with nicotinamide, OD615; deaD strain in restrictive glucose medium; AID 775;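 active = inhibition above a set limit, placed 3 SD over the median of all compounds, cut at about 26% in these data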;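 also: 0% = nicotinamide-treated wells and 100% = cells grown without nicotinamide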
#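 Material: Modified budding yeast, DeaD strain | Medium: Restrictive glucose medium | Probe or stimulus: 1.5 mM nicotinamide | Dosing: Single dose 10 µM compound, 0.25% DMSO | Times: 48 h at 30 °C | Technique: OD615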
# RAM network inh: yeast RAM network inhibition. S. cerevisiae dse1pr::URA3 reporter, 5-FOA growth OD615, 2 d; analog-sensitive cbk1-as2 kinase mutant strain. inhibition, % at 50 µM. actives 1.8% (n = 190,000);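 active = inhibition above a set limit, 3 SD over mean compound inhibition, cut at about 8.4% in these data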;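 also: 0% = DMSO-only wells with no growth and 100% = 10 µM 1-NA-PP1 full growth; inhibition rescues growth on 5-FOA so higher OD means more RAM inhibition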
# WT yeast gro inh: growth inhibition of WT yeast, mitochondrial fusion screen | actives 2.1% (n = 190,000) | mitochondrial fusion phenotypic screen, WT strain | inhibition, % at 10 µM; in the data active = inhibition above about 58%; tested in S. cerevisiae
# Yeast growth inh: yeast BB579 growth reduction in restrictive medium; S. cerevisiae BB579 growth, OD615, 48 h; inhibition, % at 10 µM; actives 0.51% (n = 140,000);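 active = inhibition above a set limit, 3 SD over the mean compound inhibition, cut at about 44% in these data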
#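 Test system: Saccharomyces cerevisiae DeaD strain BB579, replicative lifespan model yeast | Buffer or medium: Restrictive CSMM-D medium | Doses: One dose, 10 µM compound with 0.25% DMSO | Incubation: 48 h exposure, 30 °C | Detection: Culture absorbance at 615 nm | Control set: Amphotericin B at 10 µg/mL as positive control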
# KCC2 secondary: confirmation of human KCC2 transport modulators; shares compounds with Cl transport mod; HEK293-KCC2, thallium flux, FluoZin2 fluorescence; hits give high values; normalised thallium flux (F/F0 slope) at 10 µM; actives 15% (n = 3,700);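 active = thallium flux slope above the same plate's solvent-only control mean plus 3 SD; inconclusive = the two replicate wells disagree; inactive = no significant difference from solvent-only control wells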
# KCC2 bumet counter: thallium flux despite bumetanide block in KCC2 cells, secondary assay 3; AID 1714; actives 49% (n = 3,700); shares compounds with Cl transport mod; HEK293-KCC2 + bumetanide/ouabain, thallium flux FluoZin2; hits give high values; normalized thallium flux at 10 µM;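 active = thallium entry rate above the same plate's blocked-transporter control wells by more than 3 SD; inconclusive = the two repeat wells disagree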;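 also: raw slope of fluorescence over initial fluorescence between 10 and 20 s after thallium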
# KCC2 sec2: KCC2 (human) modulation, second secondary assay; shares compounds with Cl transport mod; HEK293-KCC2, thallium flux FluoZin2 fluorescence; actives lie on both sides; F/F0 rise rate, 10–20 s post-thallium; normalized thallium flux at 10 µM; actives 23% (n = 3,700); AID 1715;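 active = thallium flux slope more than 3 SD above or below the plate's solvent-only control mean, mostly below; inconclusive = the two repeat wells disagreed; inactive = no significant shift from solvent-only controls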;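 also: raw slope with 0.1% DMSO as baseline and bumetanide as block control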
# HEK counter1: counter-screen for KCC2 modulators: effect in parental HEK293 cells; actives 46% (n = 3,700); thallium flux rate (normalised fluorescence) at 10 µM; thallium flux FluoZin2, ouabain; baseline-ratio fluorescence slope, 10–20 s after thallium; shares compounds with Cl transport mod;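 active = thallium flux rate significantly above the same plate's solvent-only control wells, beyond their mean plus 3 SD; inconclusive = the two replicate wells gave conflicting results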
# KCC2 ouabain: KCC2 (human) modulation, ouabain retest; HEK293-KCC2, thallium flux FluoZin2 fluorescence; bidirectional: low = inhibitor, high = activator; actives 48% (n = 3,700); AID 1717; raw Tl+ flux slope (below DMSO = inhibition, above = activation) at 10 µM; shares compounds with Cl transport mod;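 active = thallium flux slope beyond 3 SD from same-plate DMSO control mean in most replicates, usually higher, sometimes lower; inconclusive = repeat tests gave conflicting results; inactive = no significant difference from controls in most replicates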;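 also: slope of initial-normalized fluorescence between seconds 10 and 20 after thallium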
# HEK counter2: counter-screen for KCC2 modulators: effect in parental HEK293 cells; actives 33% (n = 3,700); thallium flux FluoZin-2 fluorescence slope; shares compounds with Cl transport mod; thallium flux slope at 10 µM;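 active = thallium flux slope above the same plate's solvent-control mean plus 3 SD in both duplicate wells; inconclusive = duplicate wells that disagreed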;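 also: run without ouabain in cells lacking the KCC2 cotransporter; slope of fluorescence scaled to its starting value between 10 and 20 s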
# Active calls of the source: *; ? = inconclusive; nt = not tested or not shown.
SMILES,Cl transport mod,Yeast lifespan up,RAM network inh,WT yeast gro inh,Yeast growth inh,KCC2 secondary,KCC2 bumet counter,KCC2 sec2,HEK counter1,KCC2 ouabain,HEK counter2
CCN(CC)S(=O)(=O)c1cccc(NC(=O)C(=O)c2c(-c3ccccc3)cc3ccccn23)c1,-2.9*,9,9.9*,18,-85,0.0059,0.0037,0.027,0.0073,0.016,0.0099
Cc1csc(NC(=O)CSc2nnc(-c3cccs3)n2C)n1,-3*,-11,4,9,14,0.0078,0.0064,0.032,0.0068,0.02,0.011
Cc1scc(-c2n[nH]c(=S)n2C(C)c2ccccc2)c1C (stereo not drawn),7.7*,3,6,43,-5,0.0093,0.04*,0.028,0.011*,?,?
O=C(N/N=C(\c1ccccc1)c1ccccn1)c1cccc([N+](=O)[O-])c1,12*,nt,0,43,nt,?,0.028*,0.036,0.02*,0.031*,0.021*
O=c1cnc2cc([N+](=O)[O-])ccc2[nH]1,0.63,nt,0,-4,nt,nt,nt,nt,nt,nt,nt
CCOc1cc(-c2noc(CCCC(N)=O)n2)cc(Br)c1OC,4.5*,-5,3,5,-21,0.0073,?,0.028,0.0074,0.019,0.01
O=C(Nc1ccccc1F)c1ccc(COc2ccc(Cl)cc2Cl)o1,0.38,nt,5,20,-37,nt,nt,nt,nt,nt,nt
COc1cc(NS(=O)(=O)c2ccc(C)cc2)c2ncccc2c1,49*,3,0,2,-11,0.028*,0.093*,0.035,?,0.062*,?
Cc1ccccc1Cn1c(O)c(N=NC(=S)Nc2ccccc2F)c2ccccc21,9.6*,nt,5,-8,nt,?,0.025*,0.036,?,?,?
Cc1ccc(Cc2c[nH]c(=S)s2)cc1,194*,nt,0,68*,nt,?,0.14*,0.11*,0.11*,0.14*,0.099*
Cc1ccccc1-n1c(-c2csc(C)c2C)n[nH]c1=S,2.4,1,1,24,-3,nt,nt,nt,nt,nt,nt
CCC(=O)NC(=S)Nc1ccccc1C(=O)OC,0.72,-6,4,20,9,nt,nt,nt,nt,nt,nt
CCOC(=O)c1c(NC(=O)CSc2ccccc2C(=O)O)sc(C)c1C,-3.3,nt,4,-16,nt,nt,nt,nt,nt,nt,nt
Nc1c(-c2ccccc2)c(CSc2nc3ccccc3[nH]2)nn1-c1ccc(C(=O)O)cc1,0.4,1,2,-9,0,nt,nt,nt,nt,nt,nt
Cn1nc([N+](=O)[O-])nc1Sc1cccc2cccnc12,7.6*,nt,0,-9,nt,0.0099,0.023*,0.03,0.013*,0.023,0.01
O=C(Nc1ccc2nc3n(c(=O)c2c1)CCCC3)c1cc([N+](=O)[O-])ccc1F,-3.1*,-5,2,-7,-40,0.0097,0.0063,0.035,?,0.018,0.01
Cc1cccc(C(=O)N/N=C/c2ccc3c(c2)OCO3)n1,0.68,-15,2,-5,-29,nt,nt,nt,nt,nt,nt
Cc1cc(NC(=O)CSc2nc3ccccc3c(=O)n2Cc2ccc(F)cc2)no1,3.5*,5,5,46,-40,0.011,0.019*,0.035,?,?,?
C=CCOc1cccc(CNc2cccc(C(=O)O)c2)c1,0.82,nt,nt,nt,nt,nt,nt,nt,nt,nt,nt
CCCCCCCCCC(=O)NNC(=O)c1c(O)c2ccccc2n(CC)c1=O,5.2*,nt,10*,0,nt,0.0064,0.016*,0.03,0.016*,0.024*,0.015*
Fc1ccc(N2Cc3ccsc3C=N2)cc1,-0.004,nt,1,-4,nt,nt,nt,nt,nt,nt,nt
O=C(c1ccco1)N1N=C2CCCCCC2C1(O)C(F)(F)F (stereo not drawn),-0.14,nt,0,-4,nt,nt,nt,nt,nt,nt,nt
O=C(Nc1ccc2c(c1)Cc1ccccc1-2)c1ccco1,nt,-2,6,-10,-21,?,0.05*,0.032,0.023*,0.028,0.013*
COc1cc(C(=O)OCC(=O)c2cc(C)n(C)c2C)cc(OC)c1OC,6.7*,3,0,5,-43,0.01,0.0071,0.032,0.0078,0.022,0.01
CC(/C=C/c1ccccc1)=N\NC(=O)c1ccc(Br)cc1,8.2*,nt,1,-1,nt,0.022*,0.028*,0.033,0.016*,0.02,0.018*
SMILES,Cl transport mod,Yeast lifespan up,RAM network inh,WT yeast gro inh,Yeast growth inh,KCC2 secondary,KCC2 bumet counter,KCC2 sec2,HEK counter1,KCC2 ouabain,HEK counter2
Cc1ccc2nc(N/C(=N/S(=O)(=O)c3ccc(F)cc3)c3ccccc3)sc2c1,4.5*,nt,3,9,nt,0.0095,0.0067,0.031,?,0.019,?
CC1CCC(NC(=O)CN2C(=O)COc3ccc(S(=O)(=O)N4CCCC4)cc32)CC1 (stereo not drawn),0.59,-1,2,-13,-18,nt,nt,nt,nt,nt,nt
S=c1[nH]nc(C2(c3ccccc3)CCCC2)o1,-3.1*,nt,nt,nt,nt,0.0093,0.0067,0.023*,0.0068,0.018*,0.0094
COc1cccc(OC)c1C(=O)NC(=S)NNC(=O)[C@H]1C[C@@H]1c1ccccc1,4.3,nt,nt,nt,nt,nt,nt,nt,nt,nt,nt
NS(=O)(=O)c1ccc(NC(=O)C2C3C=CC(C3)C2C(=O)O)cc1 (stereo not drawn),0.42,nt,2,0,nt,nt,nt,nt,nt,nt,nt
O=C(Nc1nc(=O)n(C(=O)c2cccc(C(F)(F)F)c2)s1)c1ccccc1,-4.3*,nt,nt,nt,nt,0.0057,0.0044,0.024*,0.0069,0.016*,0.0093
O=C(c1ccc2c(=O)n(C3CCCC3)c(=S)[nH]c2c1)N1CCN(C2CCCCC2)CC1,8.3*,-1,0,0,-41,0.0063,0.0098*,0.029,0.015*,0.021,0.013*
Cc1ccc(-c2cc(-c3n[nH]c(=S)n3C)c3ccccc3n2)cc1,11*,nt,1,70*,nt,0.0092,0.044*,0.031,0.012*,?,?
COc1cc(/C=C2/C(=O)c3cccc([N+](=O)[O-])c3C2=O)c(Br)cc1O,-4.7*,17,1,2,-21,0.011,0.0078,0.033,0.0065,0.018,0.01
COc1ccc2sc(NC(=O)c3ccco3)nc2c1,0.064,-12,1,17,-24,nt,nt,nt,nt,nt,nt
Cc1cc(/C=C2\SC(=S)NC2=O)c(C)n1C1CC1,5.6*,-14,4,-10,-25,0.0086,0.029*,0.025*,0.015*,0.025*,0.011*
CN(C)CC1CCCCC1OC(=O)/C=C/c1ccccc1 (stereo not drawn),0.98,nt,nt,nt,nt,nt,nt,nt,nt,nt,nt
